Laboratory results reported in ChEMBL document CHEMBL1131070, “Synthesis and antiallergic activity of dimethyl-2-(phenylcarbamoyl)ethylsulfonium p-toluenesulfonate derivatives” (J Med Chem, 1998).

Columns and labels:
Rattus norvegicus [1] = test: Inhibition of homologous Passive Cutaneous Anaphylaxis in rat, following 20 mg/kg i.p. administration.; type: functional; settings: po, in the assay text read “p.o.” for “i.p.”
In short: (§1)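 Rat anti-DNP-As serum (raised with DNP-coupled ascaris plus killed Bordetella pertussis; titer about 1:256 by 48-h PCA) diluted 20-fold in 0.9% saline, given intradermally as 0.1 mL at three shaved-back sites of normal rats, with saline on the other side. After 48 h, 1.0 mL of 0.25% Evans blue containing 2.0 mg of antigen given iv. Read-out is % inhibition ± SD.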

Rattus norvegicus [2] = test: Inhibition of the homologous passive cutaneous anaphylaxis (PCA) in rat, administered at a dose of 50 mg/kg intraperitoneally; type: functional; settings: ip, route intraperitoneal; in short: as §1
Rattus norvegicus [3] = test: Inhibitory activity against the homologous Passive Cutaneous Anaphylaxis (PCA) in rat, administered at a dose of 100 mg/kg intraperitoneally; type: functional; settings: ip, route intraperitoneal; in short: as §1
[4] = Lethal dose (LD50) determined in male ddY mice; type: toxicity; settings: mouse, in vivo
In short: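 Acute toxicity by the up-down method, five animals per determination, with LD50 reported in mg/kg.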

Rattus norvegicus [5] = test: Inhibitory activity against the homologous Passive Cutaneous Anaphylaxis (PCA) in rat, administered at a dose of 20 mg/kg perorally; type: functional; settings: route oral; in short: as §1
Rattus norvegicus [6] = test: Inhibitory activity against the homologous Passive Cutaneous Anaphylaxis (PCA) in rat, administered at a dose of 50 mg/kg perorally; type: functional; settings: route oral; in short: as §1

Compound	inhibition in vivo at 20 mg/kg (Rattus norvegicus [1]) [%]	inhibition in vivo at 50 mg/kg (Rattus norvegicus [2]) [%]	further results
CCOCC(O)COc1ccc(NC(=O)CC[S+](C)C)cc1 (centres undefined) [SUPLATAST TOSILATE]	28.9	35.5	–
CCOCC(COc1ccc(NC(=O)CC[S+](C)C)cc1)OCC (centres undefined)	0.1	5.1	–
C[S+](C)CCC(N)=O	–	2.4	inhibition in vivo at 100 mg/kg (Rattus norvegicus [3]): 13.7%
C[S+](C)CCC(=O)Nc1ccc(O)cc1	21.9	9.7	–
CCOCC(COc1cccc(NC(=O)CC[S+](C)C)c1)OC(C)=O (centres undefined)	18.2	17.7	–
CCCOCC(O)COc1ccc(NC(=O)CC[S+](C)C)cc1 (centres undefined)	16.3	13.8	–
C[S+](C)CCC(=O)Nc1ccc(C(F)(F)F)cc1	-7.8	-10.3	–
CCOCC(COc1ccc(NC(=O)CC[S+](C)C)cc1)OC(C)=O (centres undefined)	35.1	30.2	–
COc1ccc(NC(=O)CC[S+](C)C)cc1	-4.4	17.4	–
Cc1ccc(NC(=O)CC[S+](C)C)cc1	18.9	22	–
COCC(COc1ccc(NC(=O)CC[S+](C)C)cc1)OC (centres undefined)	17.9	10.5	–
CC(O)COc1ccc(NC(=O)CC[S+](C)C)cc1.Cc1ccc(S(=O)(=O)[O-])cc1 (centres undefined)	–	–	LD50 [4]: 495 mg/kg
CCCOc1ccc(NC(=O)CC[S+](C)C)cc1.Cc1ccc(S(=O)(=O)[O-])cc1	13.8	29.8	LD50 [4]: 97 mg/kg
C[S+](C)CCC(=O)Nc1ccc(F)cc1	4	1.2	–
C[S+](C)CCC(=O)Nc1ccc(Cl)cc1	-0.2	0.3	–
C[S+](C)CCC(=O)Nc1ccc(OCC(O)COc2ccccc2)cc1 (centres undefined)	14.4	4.6	–
CCOCC(COc1ccccc1NC(=O)CC[S+](C)C)OC(C)=O (centres undefined)	-2	20	–
C[S+](C)CCC(=O)Nc1ccc(OCCCO)cc1.Cc1ccc(S(=O)(=O)[O-])cc1	–	–	LD50 [4]: 324 mg/kg
C[S+](C)CCC(=O)Nc1ccc(OCC(O)CO)cc1.Cc1ccc(S(=O)(=O)[O-])cc1 (centres undefined)	38.7	34.9	inhibition in vivo at 20 mg/kg (Rattus norvegicus [5]): 1.4%; inhibition in vivo at 50 mg/kg (Rattus norvegicus [6]): 18.6%; LD50 [4]: 1040 mg/kg
COCC(O)COc1ccc(NC(=O)CC[S+](C)C)cc1 (centres undefined)	17.7	24.8	–
C[S+](C)CCC(=O)Nc1ccc(CC(=O)O)cc1	14.9	25.5	–
C[S+](C)CCC(=O)Nc1ccc(OCC(O)COC2CCCCC2)cc1 (centres undefined)	10.2	-7.4	–
CC(=O)c1ccc(NC(=O)CC[S+](C)C)cc1	9	25.1	–
C[S+](C)CCC(=O)Nc1ccccc1	–	-8.3	inhibition in vivo at 100 mg/kg (Rattus norvegicus [3]): 27.1%
C[S+](C)CCC(=O)NC1CCCCC1	–	9	inhibition in vivo at 100 mg/kg (Rattus norvegicus [3]): 17%
CCCCOCC(O)COc1ccc(NC(=O)CC[S+](C)C)cc1 (centres undefined)	7.9	4.4	–
